Laboratory results published in PMC6415545 (Nature, 2018).
Read-outs that look alike come from different tables or passages of the source. Marks after values point to notes of the source that are not given here.

T1: human UDP-α-D-glucose-6-dehydrogenase (hUGDH) (Homo sapiens, UniProt O60701)
T1 sequence (O60701 1-464 limits assumed): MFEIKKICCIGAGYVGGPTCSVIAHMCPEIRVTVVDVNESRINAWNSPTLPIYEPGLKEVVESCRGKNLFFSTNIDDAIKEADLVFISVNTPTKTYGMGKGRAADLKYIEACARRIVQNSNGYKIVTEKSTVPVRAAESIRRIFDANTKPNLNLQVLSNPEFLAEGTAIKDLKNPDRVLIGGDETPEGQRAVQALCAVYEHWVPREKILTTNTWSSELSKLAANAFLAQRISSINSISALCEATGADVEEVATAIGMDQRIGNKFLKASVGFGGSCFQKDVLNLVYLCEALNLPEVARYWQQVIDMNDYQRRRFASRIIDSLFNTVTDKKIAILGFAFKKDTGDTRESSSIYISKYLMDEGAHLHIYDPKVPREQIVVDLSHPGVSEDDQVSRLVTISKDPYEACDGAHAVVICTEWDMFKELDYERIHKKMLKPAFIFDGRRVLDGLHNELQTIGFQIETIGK


How the values were obtained:
[1] = tested on: human UDP-α-D-glucose-6-dehydrogenase (hUGDH); type: biochemical; details: for Kcat: UDP-Glc saturation curves, global fit ± standard error
In short: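 100 nM hexamer (500 nM dimer constructs) in 50 mM HEPES pH 7.5, 50 mM NaCl, 5 mM EDTA, 25 °C, saturating NAD+, varied UDP-Glc and UDP-Xyl. NADH was read at 340 nm. Frieden fits of early progress curves gave vss.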

[2] = tested on: human UDP-α-D-glucose-6-dehydrogenase (hUGDH); assay: Steady state kinetics: NAD+ substrate saturation curves; type: biochemical
In short: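 Separate 5-min, 25 °C pre-incubations of enzyme and substrate, then mixing. Enzyme was 100 nM hexameric hUGDH in 50 mM HEPES pH 7.5, 50 mM NaCl, 5 mM EDTA, with saturating UDP-Glc and varied NAD+. NADH was followed continuously at 340 nm (6220 M−1cm−1). Progress curves before 10% substrate depletion were fit to Frieden's equation for vss. Saturation curves were fit to the sigmoidal rate equation; n ≥ 10 data points.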

[3] = target: T1, human UDP-α-D-glucose-6-dehydrogenase (hUGDH); assay: Transient state kinetics of UDP-Xyl binding; details: hUGDHFL versus hUGDHΔID
In short: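 Stopped-flow intrinsic tryptophan fluorescence at 25 °C (dead time ~1.2 ms): 500 nM enzyme (syringe) mixed with varied UDP-Xyl, excitation 290 nm, emission cutoff filter below 320 nm. Traces were averaged over ≥ 4 replicates per concentration and inner-filter corrected. Six concentrations were globally fit by numerical simulation to a binding-plus-two-isomerization model, selected by confidence contour analysis. Binding free energy used a mM standard state.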

[4] = tested on: human UDP-α-D-glucose-6-dehydrogenase (hUGDH); assay: Stopped-flow analysis of hUGDH hysteresis; type: biochemical; details: hUGDHFL versus hUGDHΔID, pre-steady state progress curves
In short: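 Stopped-flow, 25 °C. 500 nM full-length or tail-deleted enzyme in 50 mM HEPES pH 7.5, 50 mM NaCl, 5 mM EDTA was mixed 1:1 with buffer holding substrate and cofactor, giving 250 nM enzyme with both saturating. NADH absorbance at 340 nm was taken every 10–15 ms. Curves were fit to Frieden's equation for lag length; mean and s.d. from ≥ 6 curves.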

[5] = Thermodynamic shift assay; type: physicochemical; details: thermal denaturation, hUGDHFL-dimer versus hUGDHΔID-dimer (Fig. 3d)
In short: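 Dimeric constructs at 0.1 mg/mL with 5X SYPRO Orange in 50 mM HEPES pH 7.5, 50 mM NaCl, 5 mM EDTA were spun and equilibrated 20 min. Fluorescence (excitation 470–505 nm, emission 540–570 nm) was recorded every 30 s while heating from 25 to 80 °C at […] in a qPCR instrument. Buffer-control baselines were subtracted; N ≥ 3.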

| Hill (h) ([2]; NAD+ saturation (Equation 6)) | enhancement of the initial UDP-Xyl binding step by the ID-tail [3] [fold] | gain in affinity of the initial UDP-Xyl binding step [3] [kcal/mol] | slowing of the rate of activation hysteresis (E* to E) by the ID-tail [4] [%] | ΔΔG, change in UDP-Xyl binding free energy ([1]; relative to the hUGDHΔID-A136M) | Molecule | Kcat [1] [s⁻¹] | Kcat ([2]; NAD+ saturation curves) [S^-1] | K0.5 (NAD^+) ([2]; NAD+ saturation, sigmoidal rate equation (Equation 6), hexameric enzyme) [mM] | destabilization by the ID-tail [5] [°C] |
| --- | --- | --- | --- | --- | --- | --- | --- | --- | --- |
| 0.8 ± 0.1 | 4.4 | -0.9 | 39 |  | FL: full-length human UDP-α-D-glucose-6-dehydrogenase with the native 30-residue ID-tail (residues 465–494) (protein, UniProt O60701 1-494, looked up, full-length) MFEIKKICCIGAGYVGGPTCSVIAHMCPEIRVTVVDVNESRINAWNSPTLPIYEPGLKEVVESCRGKNLFFSTNIDDAIKEADLVFISVNTPTKTYGMGKGRAADLKYIEACARRIVQNSNGYKIVTEKSTVPVRAAESIRRIFDANTKPNLNLQVLSNPEFLAEGTAIKDLKNPDRVLIGGDETPEGQRAVQALCAVYEHWVPREKILTTNTWSSELSKLAANAFLAQRISSINSISALCEATGADVEEVATAIGMDQRIGNKFLKASVGFGGSCFQKDVLNLVYLCEALNLPEVARYWQQVIDMNDYQRRRFASRIIDSLFNTVTDKKIAILGFAFKKDTGDTRESSSIYISKYLMDEGAHLHIYDPKVPREQIVVDLSHPGVSEDDQVSRLVTISKDPYEACDGAHAVVICTEWDMFKELDYERIHKKMLKPAFIFDGRRVLDGLHNELQTIGFQIETIGKKVSSKRIPYAPSGEIPKFSLQDPPNKKPKV | 0.8 ± 0.01 | 0.9 ± 0.08 | 0.8 ± 0.20 |  |
|  |  |  |  | 0.03^g kcal•mol^-1 | FL-A136M: full-length hUGDH with the allostery quenching A136M substitution (protein, UniProt O60701 1-494, looked up, variant A136M, full-length) MFEIKKICCIGAGYVGGPTCSVIAHMCPEIRVTVVDVNESRINAWNSPTLPIYEPGLKEVVESCRGKNLFFSTNIDDAIKEADLVFISVNTPTKTYGMGKGRAADLKYIEACARRIVQNSNGYKIVTEKSTVPVRMAESIRRIFDANTKPNLNLQVLSNPEFLAEGTAIKDLKNPDRVLIGGDETPEGQRAVQALCAVYEHWVPREKILTTNTWSSELSKLAANAFLAQRISSINSISALCEATGADVEEVATAIGMDQRIGNKFLKASVGFGGSCFQKDVLNLVYLCEALNLPEVARYWQQVIDMNDYQRRRFASRIIDSLFNTVTDKKIAILGFAFKKDTGDTRESSSIYISKYLMDEGAHLHIYDPKVPREQIVVDLSHPGVSEDDQVSRLVTISKDPYEACDGAHAVVICTEWDMFKELDYERIHKKMLKPAFIFDGRRVLDGLHNELQTIGFQIETIGKKVSSKRIPYAPSGEIPKFSLQDPPNKKPKV | 0.7 ± 0.01 |  |  |  |
|  |  |  |  |  | hUGDH: human UDP-α-D-glucose-6-dehydrogenase, named without a construct (protein, UniProt O60701 1-494, looked up) UDP-glucose 6-dehydrogenase: MFEIKKICCIGAGYVGGPTCSVIAHMCPEIRVTVVDVNESRINAWNSPTLPIYEPGLKEVVESCRGKNLFFSTNIDDAIKEADLVFISVNTPTKTYGMGKGRAADLKYIEACARRIVQNSNGYKIVTEKSTVPVRAAESIRRIFDANTKPNLNLQVLSNPEFLAEGTAIKDLKNPDRVLIGGDETPEGQRAVQALCAVYEHWVPREKILTTNTWSSELSKLAANAFLAQRISSINSISALCEATGADVEEVATAIGMDQRIGNKFLKASVGFGGSCFQKDVLNLVYLCEALNLPEVARYWQQVIDMNDYQRRRFASRIIDSLFNTVTDKKIAILGFAFKKDTGDTRESSSIYISKYLMDEGAHLHIYDPKVPREQIVVDLSHPGVSEDDQVSRLVTISKDPYEACDGAHAVVICTEWDMFKELDYERIHKKMLKPAFIFDGRRVLDGLHNELQTIGFQIETIGKKVSSKRIPYAPSGEIPKFSLQDPPNKKPKV |  |  |  | 3.5 |
